Measurements from ChEMBL document CHEMBL1143681, “Bifunctional [2',6'-dimethyl-L-tyrosine1]endomorphin-2 analogues substituted at position 3 with alkylated phenylalanine derivatives yield potent mixed mu-agonist/delta-antagonist and dual mu-agonist/delta-agonist opioid ligands” (J Med Chem, 2007).
Where a SMILES comes first, the peptide text is derived from it. [ ]: non-standard residue; d: D form. Dmt = Cc1cc(O)cc(C)c1C[C@H](N)C(=O)O

What was measured:
[1] = biological target: Mu-type opioid receptor (Rattus norvegicus, UniProt P33535); assay: Displacement of [3H]DAMGO from mu opioid receptor in Sprague-Dawley rat brain P2 synaptosome membrane; type: tissue-based
Method in brief: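 Competition binding at equilibrium (2.5 h, 22 °C) on Sprague-Dawley rat (150–160 g) brain P2 synaptosomes, preincubated 60 min at 22 °C to remove endogenous opioids. Radioligands: 3.5 nM [3H]DAMGO (μ) or 1.9 nM [3H]deltorphin-II (δ); nonspecific with 2 µM unlabeled peptide. GF/C filtration; duplicates, 5–8 doses, several preparations. Ki by Cheng-Prusoff (Kd 3.5 nM DAMGO, 1.4 nM deltorphin-II).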

[2] = biological target: Delta-type opioid receptor (Rattus norvegicus, UniProt P33533); assay: Displacement of [3H]deltorphin 2 from delta opioid receptor in Sprague-Dawley rat brain P2 synaptosome membrane; type: tissue-based
[3] = biological target: Opioid receptors; mu & delta (Rattus norvegicus) (UniProt P33533+P33535); assay: Selectivity for mu opioid receptor over delta opiod receptor in Sprague-Dawley rat brain P2 synaptosome membrane; type: tissue-based
[4] = biological target: Mu-type opioid receptor (Cavia porcellus, UniProt P97266); assay: Agonist activity at mu opioid receptor in Hartley guinea pig ileum assessed as inhibition of electrically-stimulated muscle contraction; type: functional, tissue-based
Method in brief: (§1)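 Isolated tissue: myenteric plexus longitudinal muscle strips (2–3 cm) from small intestine of male Hartley guinea pigs (μ), or single mouse vas deferens (δ), in organ baths with balanced salt solution, pH 7.5. Inhibition of electrically evoked contraction; IC50 (nM) from dose-response curves, mean ± SE of five to six separate assays.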

[5] = biological target: T1, Delta-type opioid receptor (Mus musculus, UniProt P32300); assay: Agonist activity at delta opioid receptor in mouse vas deferens assessed as inhibition of electrically-stimulated muscle contraction; type: functional, tissue-based; method in brief: as §1
[6] = biological target: Delta-type opioid receptor (Mus musculus) (UniProt P32300); assay: Agonist activity at delta opioid receptor in mouse vas deferens assessed as inhibition of electrically-stimulated muscle contraction at 10000 nM; type: functional, tissue-based; design: scale not given: the % may be the effect or the level left
Method in brief: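 Mouse vas deferens in organ bath, physiological buffer pH 7.5; maximal inhibition of electrically evoked contraction recorded at 10,000 nM.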

[7] = biological target: Kappa-type opioid receptor (Cavia porcellus, UniProt P41144); assay: Displacement of [3H]U-69593 from kappa opioid receptor in Hartley guinea pig cerebellum P2 synaptosome membrane; type: tissue-based
[8] = biological target: T1, Delta-type opioid receptor; assay: Antagonist activity at delta opioid receptor in mouse vas deferens assessed as inhibition of deltorphin 2-induced response; type: functional, tissue-based; settings: read-out: pA2 (converted)
Method in brief: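 Single mouse vas deferens in organ bath, pH 7.5 buffer; δ antagonism measured against deltorphin II-induced inhibition of electrically evoked contraction. pA2 from Schild plot: negative log molar concentration needed to double deltorphin II concentration for the original response.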

Sequence of Mu-type opioid receptor (Cavia porcellus, UniProt P97266) (P97266 whole entry): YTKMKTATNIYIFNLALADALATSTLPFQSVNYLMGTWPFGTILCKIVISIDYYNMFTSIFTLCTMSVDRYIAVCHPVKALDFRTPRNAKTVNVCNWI
Sequence of Delta-type opioid receptor (Rattus norvegicus, UniProt P33533) (P33533 whole entry): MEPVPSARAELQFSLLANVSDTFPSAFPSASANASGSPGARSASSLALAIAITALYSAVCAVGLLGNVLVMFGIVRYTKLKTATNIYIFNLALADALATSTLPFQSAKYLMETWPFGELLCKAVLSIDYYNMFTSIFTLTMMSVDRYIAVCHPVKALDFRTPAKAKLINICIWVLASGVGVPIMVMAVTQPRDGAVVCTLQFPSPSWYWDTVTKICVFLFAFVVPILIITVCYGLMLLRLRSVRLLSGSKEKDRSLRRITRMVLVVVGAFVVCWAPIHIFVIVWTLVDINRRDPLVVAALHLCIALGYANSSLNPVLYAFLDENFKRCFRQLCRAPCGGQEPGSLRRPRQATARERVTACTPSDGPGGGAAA
Sequence of Opioid receptors; mu & delta (Rattus norvegicus) (P33533 whole entry, looked up): as the sequence (P33533 whole entry) above
Sequence of Opioid receptors; mu & delta (Rattus norvegicus) (P33535 whole entry, looked up): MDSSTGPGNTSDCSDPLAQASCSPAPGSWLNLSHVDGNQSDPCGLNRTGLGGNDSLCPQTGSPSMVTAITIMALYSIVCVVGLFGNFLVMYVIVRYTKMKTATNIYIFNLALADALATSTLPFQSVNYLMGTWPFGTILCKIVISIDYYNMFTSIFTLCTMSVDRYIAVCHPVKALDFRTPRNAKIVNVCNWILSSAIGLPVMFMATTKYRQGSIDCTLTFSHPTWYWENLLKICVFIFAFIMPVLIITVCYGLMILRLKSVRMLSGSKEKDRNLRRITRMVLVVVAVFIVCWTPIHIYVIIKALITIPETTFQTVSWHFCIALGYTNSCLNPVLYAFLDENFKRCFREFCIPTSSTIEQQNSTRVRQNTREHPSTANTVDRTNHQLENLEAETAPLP
T1 sequence (P32300 whole entry): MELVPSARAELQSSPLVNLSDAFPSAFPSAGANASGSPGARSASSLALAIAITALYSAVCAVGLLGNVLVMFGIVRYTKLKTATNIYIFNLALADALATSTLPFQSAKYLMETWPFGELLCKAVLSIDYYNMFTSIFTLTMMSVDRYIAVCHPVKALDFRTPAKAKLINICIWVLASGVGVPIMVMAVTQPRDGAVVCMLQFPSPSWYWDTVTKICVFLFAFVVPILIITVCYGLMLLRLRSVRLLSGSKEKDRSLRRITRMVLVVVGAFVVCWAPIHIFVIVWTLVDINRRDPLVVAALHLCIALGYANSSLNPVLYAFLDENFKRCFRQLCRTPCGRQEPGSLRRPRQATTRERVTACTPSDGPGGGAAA
Sequence of Delta-type opioid receptor (Mus musculus) (P32300 whole entry): as above
Sequence of Kappa-type opioid receptor (P41144 whole entry): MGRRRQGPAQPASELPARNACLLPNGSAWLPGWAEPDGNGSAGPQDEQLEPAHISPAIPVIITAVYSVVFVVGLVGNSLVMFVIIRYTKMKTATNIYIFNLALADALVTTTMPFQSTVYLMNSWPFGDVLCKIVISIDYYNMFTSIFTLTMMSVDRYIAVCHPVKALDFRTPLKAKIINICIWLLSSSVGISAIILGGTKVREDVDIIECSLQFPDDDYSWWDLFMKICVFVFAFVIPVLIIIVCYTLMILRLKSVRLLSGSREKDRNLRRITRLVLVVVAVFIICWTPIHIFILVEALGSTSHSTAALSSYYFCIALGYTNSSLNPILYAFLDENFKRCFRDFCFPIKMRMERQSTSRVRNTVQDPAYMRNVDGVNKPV
Sequence of Mu-type opioid receptor (Rattus norvegicus, UniProt P33535) (P33535 whole entry): as the sequence (P33535 whole entry, looked up) above

Row | SMILES | Ki [1] [nM] | Ki [2] [nM] | Ratio Ki [3] | IC50 [4] [nM] | IC50 [5] [nM] | Activity [6] [%] | Ki [7] [nM] | Kb [8] [nM]
1 | Cc1cc(C)cc(C[C@H](NC(=O)[C@@H]2CCCN2C(=O)[C@@H](N)Cc2ccc(O)cc2)C(=O)N[C@@H](Cc2ccccc2)C(N)=O)c1 | 6.19 | 3450 | 558 | 389 | > 10000 | > 8 | – | –
2 | Cc1cccc(C)c1C[C@H](NC(=O)[C@@H]1CCCN1C(=O)[C@@H](N)Cc1ccc(O)cc1)C(=O)N[C@@H](Cc1ccccc1)C(N)=O | 0.044 | 1440 | 32700 | 0.38 | 1.39 | – | > 4000 | –
3 | Cc1ccccc1C[C@H](NC(=O)[C@@H]1CCCN1C(=O)[C@@H](N)Cc1c(C)cc(O)cc1C)C(=O)N[C@@H](Cc1ccccc1)C(N)=O | 0.18 | 4.61 | 26 | 0.16 | > 10000 | 0 | 176 | 257
4 | CCc1cccc(C)c1C[C@H](NC(=O)[C@@H]1CCCN1C(=O)[C@@H](N)Cc1c(C)cc(O)cc1C)C(=O)N[C@@H](Cc1ccccc1)C(N)=O | 0.21 | 3.03 | 14 | 0.17 | 0.51 | – | 278 | –
5 | Cc1cccc(C(C)C)c1C[C@H](NC(=O)[C@@H]1CCCN1C(=O)[C@@H](N)Cc1ccc(O)cc1)C(=O)N[C@@H](Cc1ccccc1)C(N)=O | 0.45 | 543 | 1220 | 2.74 | – | – | – | –
6 | Cc1cc(O)cc(C)c1C[C@H](NC(=O)[C@@H]1CCCN1C(=O)[C@@H](N)Cc1c(C)cc(O)cc1C)C(=O)N[C@@H](Cc1ccccc1)C(N)=O (H-[Dmt]P[Dmt]F-NH2) | 0.092 | 80.8 | – | 1.94 | > 10000 | – | 998 | 87.1
7 | Cc1cc(O)ccc1C[C@H](NC(=O)[C@@H]1CCCN1C(=O)[C@@H](N)Cc1ccc(O)cc1)C(=O)N[C@@H](Cc1ccccc1)C(N)=O | – | – | 1150 | – | – | – | – | –
8 | Cc1cc(C)c(C[C@H](NC(=O)[C@@H]2CCCN2C(=O)[C@@H](N)Cc2ccc(O)cc2)C(=O)N[C@@H](Cc2ccccc2)C(N)=O)c(C)c1 | 0.44 | 1360 | 3090 | 1.9 | > 10000 | > 36.2 | – | –
9 | Cc1cccc(C)c1C[C@H](NC(=O)[C@@H]1CCCN1C(=O)[C@@H](N)Cc1c(C)cc(O)cc1C)C(=O)N[C@@H](Cc1ccccc1)C(N)=O | 0.069 | 2.27 | 33 | 0.12 | – | – | 94.2 | 7.08
10 | Cc1cc(O)cc(C)c1C[C@H](N)C(=O)N1CCC[C@H]1C(=O)N[C@@H](Cc1c(C)cccc1C(C)C)C(=O)N[C@@H](Cc1ccccc1)C(N)=O | 0.32 | 4.61 | 14 | 0.2 | 5.56 | – | 205 | –
11 | Cc1cc(C)c(C[C@H](NC(=O)[C@@H]2CCCN2C(=O)[C@@H](N)Cc2c(C)cc(O)cc2C)C(=O)N[C@@H](Cc2ccccc2)C(N)=O)c(C)c1 | 0.18 | 1.83 | 10 | 0.21 | > 10000 | > 22.2 | 172 | 0.891
12 | Cc1cc(O)cc(C)c1C[C@H](N)C(=O)N1CCC[C@H]1C(=O)N[C@@H](Cc1ccccc1)C(=O)N[C@@H](Cc1ccccc1)C(N)=O | 0.26 | 99.2 | 382 | 0.26 | 0.59 | – | 489 | –
13 | CCc1cccc(C)c1C[C@H](NC(=O)[C@@H]1CCCN1C(=O)[C@@H](N)Cc1ccc(O)cc1)C(=O)N[C@@H](Cc1ccccc1)C(N)=O | 0.46 | 491 | 1070 | 2.35 | 277 | – | – | –
14 | Cc1cc(O)cc(C)c1C[C@H](NC(=O)[C@@H]1CCCN1C(=O)[C@@H](N)Cc1ccc(O)cc1)C(=O)N[C@@H](Cc1ccccc1)C(N)=O (H-YP[Dmt]F-NH2) | 2.63 | 3020 | – | 541 | 978 | – | – | –
15 | Cc1cc(C)cc(C[C@H](NC(=O)[C@@H]2CCCN2C(=O)[C@@H](N)Cc2c(C)cc(O)cc2C)C(=O)N[C@@H](Cc2ccccc2)C(N)=O)c1 | 0.11 | 11.6 | 105 | 14.4 | > 10000 | > 7.1 | 830 | 170
16 | Cc1ccccc1C[C@H](NC(=O)[C@@H]1CCCN1C(=O)[C@@H](N)Cc1ccc(O)cc1)C(=O)N[C@@H](Cc1ccccc1)C(N)=O | 0.22 | 1740 | 7880 | 1.33 | 15.7 | – | – | –
17 | Cc1cc(O)ccc1C[C@H](NC(=O)[C@@H]1CCCN1C(=O)[C@@H](N)Cc1c(C)cc(O)cc1C)C(=O)N[C@@H](Cc1ccccc1)C(N)=O | – | – | 878 | – | – | < 1 | – | –
